Assay results published in ChEMBL document CHEMBL1148285, “Pyridinium cationic lipids in gene delivery: a structure-activity correlation study” (J Med Chem, 2004).

System: NCI-H23
Assay: Transfection efficiency in NCI-H23 lung cancer cell line was determined.
Type: functional, cell-based
Settings: Homo sapiens
Summary of the method: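 Cationic lipid/cholesterol 1:1 liposomes hydrated in PBS and bath-sonicated (twice 15 min, 65–68 °C; DOTAP/Chol at 37 °C). Lipoplexes with pGL3 (SV40-luciferase) at 2:1 charge ratio, 30 min at 22 °C in Optimem. NCI-H23 cells in RPMI 1640/10% FBS, 20 000 cells/well seeded 24 h before. Exposed 1 h, then medium added for 24 h. Lysate luciferase measured by luminometer, protein by BCA. Triplicate or quadruplicate, mean ± 1 SD.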

SMILES | Activity
CCCCCCCC(=O)Oc1ccc(CC[n+]2c(C)cc(C)cc2C)cc1OC(=O)CCCCCCC | A
CCCCCCCCCCCCCC(=O)Oc1ccc(CC[n+]2c(C)cc(C)cc2C)cc1OC(=O)CCCCCCCCCCCCC | A
CCCCCCCCCC(=O)Oc1ccc(CC[n+]2c(C)cc(C)cc2C)cc1OC(=O)CCCCCCCCC | A
CCCCCCCCCCCCCCCCCC(=O)OCC(COC(=O)CCCCCCCCCCCCCCCCC)[n+]1c(C)cc(C)cc1C | A
CCCCCCCCCCCCCCCC(=O)OCC(COC(=O)CCCCCCCCCCCCCCC)[n+]1c(C)cc(C)cc1C | A
CCCCCCCCCCCCCCCC(=O)Oc1ccc(CC[n+]2c(C)cc(C)cc2C)cc1OC(=O)CCCCCCCCCCCCCCC | A
CCCCCCCCCCCCCC(=O)OCC(COC(=O)CCCCCCCCCCCCC)[n+]1c(C)cc(C)cc1C | A
CCCCCCCCCCCC(=O)Oc1ccc(CC[n+]2c(C)cc(C)cc2C)cc1OC(=O)CCCCCCCCCCC | A
CCCCCCCCCCCC(=O)OCC(COC(=O)CCCCCCCCCCC)[n+]1c(C)cc(C)cc1C | A
CCCCCCCCCCCCCCCCCC(=O)Oc1ccc(CC[n+]2c(C)cc(C)cc2C)cc1OC(=O)CCCCCCCCCCCCCCCCC | A
